Laboratory results: ChEMBL document CHEMBL4673181, “An investigation of the antileishmanial properties of semi-synthetic saponins” (RSC Med Chem, 2020)

Columns and labels:
Leishmania mexicana [1] = test: Antileishmanial activity against axenic amastigote stage of Leishmania mexicana (MNYC/BZ/62/M379) assessed as induction of parasite killing incubated for 24 hrs by alamar blue dye based fluorescence analysis; assay type: functional; settings: read-out: ED50 (the source's name)
Method in brief: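 L. mexicana axenic amastigotes (from promastigotes by pH/temperature shift; Schneider's with 20% HIFBS) at 4x10⁵ mL⁻¹, exposed to three-fold dilutions from 50 μM to 0.21 μM for 24 h at 33 °C in sealed plates. alamarBlue then added for another 24 h, fluorescence read at 560/600 nm. Amphotericin B (50 μM) positive, DMSO negative control. Duplicates on four occasions, EC₅₀ fitted.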

Leishmania mexicana [2] = test: Antileishmanial activity against axenic amastigote stage of Leishmania mexicana (MNYC/BZ/62/M379) assessed as inhibition of parasite proliferation at 50 uM incubated for 24 hrs by alamar blue dye based fluorescence analysis; assay type: functional
Method in brief: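 Primary single-point screen at 50 μM, in duplicate. Axenic L. mexicana amastigotes at 4x10⁵ mL⁻¹ incubated with compound 24 h at 33 °C in sealed plates, then alamarBlue for a further 24 h at the same temperature. Viability read by fluorescence at 560/600 nm against amphotericin B (50 μM) and DMSO controls.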

## CC1(C)CC[C@]2(C(=O)OCc3ccccc3)CC[C@]3(C)C(=CC[C@@H]4[C@@]5(C)CC[C@H](O)[C@@](C)(CO)[C@@H]5CC[C@]43C)[C@@H]2C1
Leishmania mexicana [1]
  EC50: > 50 µM
Leishmania mexicana [2]
  inhibition at 50 µM: ≥ 95%

## CCOC(=O)[C@]12CCC(C)(C)C[C@H]1C1=CC[C@@H]3[C@@]4(C)CC[C@H](O)[C@@](C)(CO)[C@@H]4CC[C@@]3(C)[C@]1(C)CC2
Leishmania mexicana [1]
  EC50: > 50 µM
Leishmania mexicana [2]
  inhibition at 50 µM: ≥ 95%

## CC1(C)CC[C@]2(NC(=O)NCc3cccnc3)CC[C@]3(C)C(=CC[C@@H]4[C@@]5(C)CC[C@@H]6OC(C)(C)OC[C@@]6(C)[C@@H]5CC[C@]43C)[C@@H]2C1
Leishmania mexicana [1]
  EC50: 17.5 µM
Leishmania mexicana [2]
  inhibition at 50 µM: ≥ 95%

## CC(=O)N1CCN(C(=O)N[C@]23CCC(C)(C)C[C@H]2C2=CC[C@@H]4[C@@]5(C)CC[C@@H]6OC(C)(C)OC[C@@]6(C)[C@@H]5CC[C@@]4(C)[C@]2(C)CC3)CC1
Leishmania mexicana [1]
  EC50: 26.4 µM
Leishmania mexicana [2]
  inhibition at 50 µM: ≥ 95%

## C[C@@H]1O[C@@H](C[C@@H]2OC[C@@]3(C)[C@@H]4CC[C@]5(C)[C@H](CC=C6[C@@H]7CC(C)(C)CC[C@]7(C(=O)O)CC[C@]65C)[C@@]4(C)CC[C@@H]3O2)[C@H](O)[C@H](O)[C@H]1O
Leishmania mexicana [1]
  EC50: 13.9 µM
Leishmania mexicana [2]
  inhibition at 50 µM: ≥ 95%

## CC1(C)CC[C@]2(NC(=O)N3CCCNCC3)CC[C@]3(C)C(=CC[C@@H]4[C@@]5(C)CC[C@@H]6OC(C)(C)OC[C@@]6(C)[C@@H]5CC[C@]43C)[C@@H]2C1
Leishmania mexicana [1]
  EC50: > 50 µM
Leishmania mexicana [2]
  inhibition at 50 µM: ≥ 95%

## CC1(C)CC[C@]2(NC(=O)NCCCn3ccnc3)CC[C@]3(C)C(=CC[C@@H]4[C@@]5(C)CC[C@@H]6OC(C)(C)OC[C@@]6(C)[C@@H]5CC[C@]43C)[C@@H]2C1
Leishmania mexicana [1]
  EC50: 37.6 µM
Leishmania mexicana [2]
  inhibition at 50 µM: ≥ 95%

## C[C@@H]1O[C@@H](O[C@H]2[C@H](O[C@H]3CC[C@@]4(C)[C@@H](CC[C@]5(C)[C@@H]4CC=C4[C@@H]6CC(C)(C)CC[C@]6(C(=O)O)CC[C@]45C)[C@]3(C)CO)OC[C@H](O)[C@@H]2O)[C@H](O)[C@H](O)[C@H]1O [ALPHA-HEDERIN]
Leishmania mexicana [1]
  EC50: 19.6 µM
Leishmania mexicana [2]
  inhibition at 50 µM: ≥ 95%

## CC1(C)CC[C@]2(NC(=O)O)CC[C@]3(C)C(=CC[C@@H]4[C@@]5(C)CC[C@@H]6O[C@H](C[C@H]7O[C@H](CO)[C@@H](O)[C@H](O)[C@@H]7O)OC[C@@]6(C)[C@@H]5CC[C@]43C)[C@@H]2C1
Leishmania mexicana [1]
  EC50: > 50 µM
Leishmania mexicana [2]
  inhibition at 50 µM: ≥ 95%

## C[C@H](O)[C@H](O)[C@@H](O)[C@@H](O)[C@@H]1OC[C@@]2(C)[C@@H]3CC[C@]4(C)[C@H](CC=C5[C@@H]6CC(C)(C)CC[C@]6(CO)CC[C@]54C)[C@@]3(C)CC[C@@H]2O1
Leishmania mexicana [1]
  EC50: 26.9 µM
Leishmania mexicana [2]
  inhibition at 50 µM: ≥ 95%

## CC1(C)CC[C@]2(NC(=O)N3CCC[C@H]3C(=O)NCCCn3ccnc3)CC[C@]3(C)C(=CC[C@@H]4[C@@]5(C)CC[C@@H]6OC(C)(C)OC[C@@]6(C)[C@@H]5CC[C@]43C)[C@@H]2C1
Leishmania mexicana [1]
  EC50: 20.2 µM
Leishmania mexicana [2]
  inhibition at 50 µM: ≥ 95%

## CC1(C)CC[C@]2(NC(=O)N3CCC[C@H]3CN3CCCC3)CC[C@]3(C)C(=CC[C@@H]4[C@@]5(C)CC[C@@H]6OC(C)(C)OC[C@@]6(C)[C@@H]5CC[C@]43C)[C@@H]2C1
Leishmania mexicana [1]
  EC50: > 50 µM
Leishmania mexicana [2]
  inhibition at 50 µM: ≥ 95%

## CC1(C)CC[C@]2(NC(=O)N3CCCC3)CC[C@]3(C)C(=CC[C@@H]4[C@@]5(C)CC[C@H](O)[C@@](C)(CO)[C@@H]5CC[C@]43C)[C@@H]2C1
Leishmania mexicana [1]
  EC50: 15.3 µM
Leishmania mexicana [2]
  inhibition at 50 µM: ≥ 95%

## CC1(C)CC[C@]2(CO)CC[C@]3(C)C(=CC[C@@H]4[C@@]5(C)CC[C@@H]6O[C@H]([C@H](O)[C@@H](O)[C@H](O)[C@H](O)CO)OC[C@@]6(C)[C@@H]5CC[C@]43C)[C@@H]2C1
Leishmania mexicana [1]
  EC50: > 50 µM
Leishmania mexicana [2]
  inhibition at 50 µM: ≥ 95%

## C[C@@H]1O[C@@H](C[C@@H]2OC[C@@]3(C)[C@@H]4CC[C@]5(C)[C@H](CC=C6[C@@H]7CC(C)(C)CC[C@]7(C(=O)O)CC[C@]65C)[C@@]4(C)CC[C@@H]3O2)[C@@H](O)[C@H](O)[C@@H]1O
Leishmania mexicana [1]
  EC50: 19.4 µM
Leishmania mexicana [2]
  inhibition at 50 µM: ≥ 95%

## CC1(C)CC[C@]2(C(=O)OCc3ccccc3[N+](=O)[O-])CC[C@]3(C)C(=CC[C@@H]4[C@@]5(C)CC[C@H](O)[C@@](C)(CO)[C@@H]5CC[C@]43C)[C@@H]2C1
Leishmania mexicana [1]
  EC50: > 50 µM
Leishmania mexicana [2]
  inhibition at 50 µM: ≥ 95%

## C=CCOC(=O)[C@]12CCC(C)(C)C[C@H]1C1=CC[C@@H]3[C@@]4(C)CC[C@H](O)[C@@](C)(CO)[C@@H]4CC[C@@]3(C)[C@]1(C)CC2
Leishmania mexicana [1]
  EC50: 22.7 µM
Leishmania mexicana [2]
  inhibition at 50 µM: ≥ 95%

## CC1(C)CC[C@]2(C(=O)OCCC3OCCCO3)CC[C@]3(C)C(=CC[C@@H]4[C@@]5(C)CC[C@H](O)[C@@](C)(CO)[C@@H]5CC[C@]43C)[C@@H]2C1
Leishmania mexicana [1]
  EC50: > 50 µM
Leishmania mexicana [2]
  inhibition at 50 µM: ≥ 95%

## CN1CCN(C(=O)[C@@H]2CCCN2C(=O)N[C@]23CCC(C)(C)C[C@H]2C2=CC[C@@H]4[C@@]5(C)CC[C@@H]6OC(C)(C)OC[C@@]6(C)[C@@H]5CC[C@@]4(C)[C@]2(C)CC3)CC1
Leishmania mexicana [1]
  EC50: 32.4 µM
Leishmania mexicana [2]
  inhibition at 50 µM: ≥ 95%

## CN(C[C@H](O)[C@@H](O)[C@H](O)[C@H](O)CO)C(=O)N[C@]12CCC(C)(C)C[C@H]1C1=CC[C@@H]3[C@@]4(C)CC[C@@H]5OC(C)(C)OC[C@@]5(C)[C@@H]4CC[C@@]3(C)[C@]1(C)CC2
Leishmania mexicana [1]
  EC50: 19.9 µM
Leishmania mexicana [2]
  inhibition at 50 µM: ≥ 95%

## CC1(C)CC[C@]2(C(=O)O)CC[C@]3(C)C(=CC[C@@H]4[C@@]5(C)CC[C@@H]6OCOC[C@@]6(C)[C@@H]5CC[C@]43C)[C@@H]2C1
Leishmania mexicana [1]
  EC50: 14.9 µM
Leishmania mexicana [2]
  inhibition at 50 µM: ≥ 95%

## C#CCOC(=O)[C@]12CCC(C)(C)C[C@H]1C1=CC[C@@H]3[C@@]4(C)CC[C@H](O)[C@@](C)(CO)[C@@H]4CC[C@@]3(C)[C@]1(C)CC2
Leishmania mexicana [1]
  EC50: 15.1 µM
Leishmania mexicana [2]
  inhibition at 50 µM: ≥ 95%

## COC(=O)[C@]12CCC(C)(C)C[C@H]1C1=CC[C@@H]3[C@@]4(C)CC[C@@H]5O[C@H](CC6O[C@H]([C@H](C)O)[C@@H](O)[C@@H]6O)OC[C@@]5(C)[C@@H]4CC[C@@]3(C)[C@]1(C)CC2 (some centres undefined)
Leishmania mexicana [1]
  EC50: > 50 µM
Leishmania mexicana [2]
  inhibition at 50 µM: ≥ 95%

## CC(=O)OC[C@@]1(C)[C@@H]2CC[C@]3(C)[C@H](CC=C4[C@@H]5CC(C)(C)CC[C@]5(NC(=O)N5CCN(C)CC5)CC[C@]43C)[C@@]2(C)CC[C@@H]1O[C@@H]1OC[C@H](OC(C)=O)[C@H](OC(C)=O)[C@H]1O[C@@H]1O[C@@H](C)[C@H](OC(C)=O)[C@@H](OC(C)=O)[C@H]1OC(C)=O
Leishmania mexicana [1]
  EC50: 19.9 µM
Leishmania mexicana [2]
  inhibition at 50 µM: ≥ 95%

## C[C@H]1O[C@H](C[C@@H]2OC[C@@]3(C)[C@@H]4CC[C@]5(C)[C@H](CC=C6[C@@H]7CC(C)(C)CC[C@]7(C(=O)O)CC[C@]65C)[C@@]4(C)CC[C@@H]3O2)[C@H](O)[C@@H](O)[C@@H]1O
Leishmania mexicana [1]
  EC50: > 50 µM
Leishmania mexicana [2]
  inhibition at 50 µM: ≥ 95%

## CC1(C)CC[C@]2(NC(=O)N[C@H]3C(O)O[C@H](CO)[C@@H](O)[C@@H]3O)CC[C@]3(C)C(=CC[C@@H]4[C@@]5(C)CC[C@@H]6OC(C)(C)OC[C@@]6(C)[C@@H]5CC[C@]43C)[C@@H]2C1 (some centres undefined)
Leishmania mexicana [1]
  EC50: > 50 µM
Leishmania mexicana [2]
  inhibition at 50 µM: ≥ 95%

## CN(C)CCCNC(=O)N[C@]12CCC(C)(C)C[C@H]1C1=CC[C@@H]3[C@@]4(C)CC[C@@H]5OC(C)(C)OC[C@@]5(C)[C@@H]4CC[C@@]3(C)[C@]1(C)CC2
Leishmania mexicana [1]
  EC50: 17.5 µM
Leishmania mexicana [2]
  inhibition at 50 µM: ≥ 95%

## CC1(C)CC[C@]2(NC(=O)NCCN3CCCC3)CC[C@]3(C)C(=CC[C@@H]4[C@@]5(C)CC[C@@H]6OC(C)(C)OC[C@@]6(C)[C@@H]5CC[C@]43C)[C@@H]2C1
Leishmania mexicana [1]
  EC50: > 50 µM
Leishmania mexicana [2]
  inhibition at 50 µM: ≥ 95%

## CCOCc1ccc(C2OC[C@@]3(C)[C@@H]4CC[C@]5(C)[C@H](CC=C6[C@@H]7CC(C)(C)CC[C@]7(C(=O)O)CC[C@]65C)[C@@]4(C)CC[C@@H]3O2)o1 (some centres undefined)
Leishmania mexicana [1]
  EC50: 19.2 µM
Leishmania mexicana [2]
  inhibition at 50 µM: ≥ 95%

## CC1(C)CC[C@]2(NC(=O)N3CCC[C@H]3CO)CC[C@]3(C)C(=CC[C@@H]4[C@@]5(C)CC[C@@H]6OC(C)(C)OC[C@@]6(C)[C@@H]5CC[C@]43C)[C@@H]2C1
Leishmania mexicana [1]
  EC50: 26.2 µM
Leishmania mexicana [2]
  inhibition at 50 µM: ≥ 95%

## C[C@H](O)[C@H](O)[C@@H](O)[C@@H](O)[C@@H]1OC[C@@]2(C)[C@@H]3CC[C@]4(C)[C@H](CC=C5[C@@H]6CC(C)(C)CC[C@]6(C(=O)O)CC[C@]54C)[C@@]3(C)CC[C@@H]2O1
Leishmania mexicana [1]
  EC50: 21.2 µM
Leishmania mexicana [2]
  inhibition at 50 µM: ≥ 95%

## COC(=O)[C@H](Cc1c[nH]cn1)NC(=O)N[C@]12CCC(C)(C)C[C@H]1C1=CC[C@@H]3[C@@]4(C)CC[C@@H]5OC(C)(C)OC[C@@]5(C)[C@@H]4CC[C@@]3(C)[C@]1(C)CC2
Leishmania mexicana [1]
  EC50: 20.9 µM
Leishmania mexicana [2]
  inhibition at 50 µM: ≥ 95%

## CC1(C)CC[C@]2(CO)CC[C@]3(C)C(=CC[C@@H]4[C@@]5(C)CC[C@@H]6O[C@H]([C@H](O)[C@@H](O)[C@H](O)CO)OC[C@@]6(C)[C@@H]5CC[C@]43C)[C@@H]2C1
Leishmania mexicana [1]
  EC50: > 50 µM
Leishmania mexicana [2]
  inhibition at 50 µM: ≥ 95%

## CCCOC(=O)[C@]12CCC(C)(C)C[C@H]1C1=CC[C@@H]3[C@@]4(C)CC[C@H](O)[C@@](C)(CO)[C@@H]4CC[C@@]3(C)[C@]1(C)CC2
Leishmania mexicana [1]
  EC50: 43.6 µM
Leishmania mexicana [2]
  inhibition at 50 µM: ≥ 95%

## CC1(C)CC[C@]2(CO)CC[C@]3(C)C(=CC[C@@H]4[C@@]5(C)CC[C@@H]6O[C@H]([C@H](O)[C@@H](O)[C@@H](O)CO)OC[C@@]6(C)[C@@H]5CC[C@]43C)[C@@H]2C1
Leishmania mexicana [2]
  inhibition at 50 µM: ≥ 95%
